Laboratory results taken from ChEMBL document CHEMBL1142233, “Treatment of diabetes and atherosclerosis by inhibiting fatty-acid-binding protein aP2” (2007).
Calls of active or inactive are those of the source. The rule behind the calls is not given here.

Columns and labels:
Mus musculus [1] = experiment: Effect on body weight in 5-week old apoE-/- C57BL/6J mouse fed on western diet and 15 mg/kg/day, po drug simultaneously in 5-11 week early intervention study; assay type: functional
Mus musculus [2] = experiment: Effect on triglyceride level in 5-week old apoE-/- C57BL/6J mouse fed on western diet and 15 mg/kg/day, po drug simultaneously in 5-11 week early intervention study; assay type: functional
Summary of the method: (§1)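 Male Apoe−/− mice on western diet (21% fat, 0.21% cholesterol) from 4–5 weeks of age. Oral gavage for 6 weeks from age 5 or 12 weeks; vehicle 10% 1-methyl-2-pyrrolidone, 5% cremophor EL with ethanol in water. Blood taken after 6 h fast before and after treatment. Glucose by meter; insulin by ELISA; lipids and glycerol colorimetric.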

Mus musculus [3] = experiment: Effect on glycerol level in 5-week old apoE-/- C57BL/6J mouse fed on western diet and 15 mg/kg/day, po drug simultaneously in 5-11 week early intervention study; assay type: functional; summary of the method: as §1
[4] = Reduction of Mcp1 expression mouse aP2-/-R macrophage cells (re-expression of aP2) relative to control; assay type: functional, cell-based
Summary of the method: (§2)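 Mouse aP2⁺/⁺ and aP2-reconstituted aP2⁻/⁻ macrophage lines were grown in RPMI with FBS or 5% LPDS, with inhibitor in DMSO or vehicle. Mcp-1, Il1β, Il6 and Tnf mRNA were measured by SYBR Green qRT-PCR (annealing at 58 °C, 50 cycles), normalized to 18s rRNA and then to untreated cells. Mean ± s.e.m.; at least triplicate.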

Mus musculus [5] = experiment: Decrease in Scd1 expression in liver of ob/ob mouse at 40 mg/kg/day, po; assay type: functional, organism-based
Summary of the method: (§3)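 Liver from male ob/ob mice gavaged daily for 6 weeks from 8 weeks of age, n = 6 per group. mRNA measured by SYBR Green real-time PCR: 95 °C 4 min, then 50 cycles of 95 °C 15 s, 58 °C 30 s, 72 °C 30 s. Normalized to 18s rRNA.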

Mus musculus [6] = experiment: Decrease in Acaca expression in liver of ob/ob mouse at 40 mg/kg/day, po; assay type: functional, organism-based; summary of the method: as §3
Mus musculus [7] = experiment: Inhibition of JNK1 activity in ob/ob mouse liver at 40 mg/kg/day, po relative to control; assay type: functional, organism-based
Summary of the method: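 Liver lysates (500–1,000 μg protein) from ob/ob mice gavaged at 40 mg kg⁻¹ d⁻¹ were immunoprecipitated with JNK1 antibody. The beads were incubated with 10 μCi ³²P-γATP, 10 μM ATP and 5 μg c-jun fusion protein in Hepes pH 7.4/MgCl₂ buffer at 30 °C for 20 min. The reaction was stopped with Laemmli buffer and quantified.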

[8] = Reduction of IL6 expression mouse aP2+/+ macrophage cells relative to control; assay type: functional, cell-based; summary of the method: as §2
[9] = Reduction of TNF expression in mouse aP2+/+ macrophage cells relative to control; assay type: functional, cell-based; summary of the method: as §2
Mus musculus [10] = experiment: Increase in insulin sensitivity in ob/ob mouse at 40 mg/kg/day, po after 5 weeks by insulin tolerance test; assay type: functional, organism-based
Summary of the method: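 Male ob/ob mice, from 8 weeks of age, got 40 mg kg⁻¹ d⁻¹ of the inhibitor or vehicle by oral gavage for 6 weeks. After 5 weeks of treatment and a 6 h fast, insulin was given intraperitoneally (2 IU kg⁻¹). Blood glucose was read with a glucose meter on 3 μl whole blood. Vehicle and treated groups had n = 6 each.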

Mus musculus [11] = experiment: Effect on glycerol level in ob/ob mouse at 40 mg/kg/day, po after 6 weeks relative to control; assay type: functional
Summary of the method: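 Male ob/ob mice given oral gavage daily for 6 weeks from 8 weeks old, n = 6 per group. Blood taken after 6 h fast before and after treatment; fed glucose taken at week 2. Glucose by meter on 3 μl whole blood, insulin by ultrasensitive ELISA, cholesterol, FFA and glycerol by colorimetric microplate assays.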

Mus musculus [12] = experiment: Suppression of clamp hepatic glucose production in ob/ob mouse at 40 mg/kg/day, po after 4 weeks by hyperinsulinemic-euglycaemic clamp studies; assay type: functional, organism-based
Summary of the method: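 Clamps were run in ob/ob mice after 4 weeks of oral gavage at 40 mg kg⁻¹ d⁻¹ (vehicle n = 7, treated n = 9), with jugular catheters placed 4 days earlier. Insulin was infused at 12.5 mU kg⁻¹ min⁻¹, 25% glucose at variable rates held basal glycaemia, and ³H-glucose ran at 0.1 μCi min⁻¹. Clamp hepatic glucose production = whole-body uptake minus glucose infusion rate.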

Mus musculus [13] = experiment: Effect on body weight in 5-week old apoE-/- C57BL/6J mouse fed on western diet and administered with 15 mg/kg/day, po drug at 12 week in 12-18 week late intervention study; assay type: functional
Mus musculus [14] = experiment: Effect on triglyceride level in 5-week old apoE-/- C57BL/6J mouse fed on western diet and administered with 15 mg/kg/day, po drug at 12 week in 12-18 week late intervention study; assay type: functional; summary of the method: as §1
THP-1 = experiment: Reduction of transformation of human THP1 cells to foam cells at 25 uM after 3 days relative to control; assay type: functional, cell-based
Summary of the method: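 PMA-differentiated THP-1 macrophages (100 nM, 24 h) were loaded with 50 μg ml⁻¹ acLDL for 24 h in 5% LPDS, then treated 3 days with 25 μM inhibitor or DMSO in 10% FBS. Cells were fixed in 10% formalin for 90 min and stained with Oil Red O for 3 h to view foam cells.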

[15] = Reduction in total cholesterol ester content in mouse aP2-/-R macrophage cells (re-expression of aP2) at 25 uM relative to control; assay type: functional, cell-based
[16] = target: Apolipoprotein A-I (Homo sapiens) (UniProt P02647); experiment: Increase in APOA1-mediated cholesterol in human THP1 cells at 25 uM relative to control; assay type: cell-based; conditions: THP-1
Apolipoprotein A-I (Homo sapiens), sequence (P02647 whole entry): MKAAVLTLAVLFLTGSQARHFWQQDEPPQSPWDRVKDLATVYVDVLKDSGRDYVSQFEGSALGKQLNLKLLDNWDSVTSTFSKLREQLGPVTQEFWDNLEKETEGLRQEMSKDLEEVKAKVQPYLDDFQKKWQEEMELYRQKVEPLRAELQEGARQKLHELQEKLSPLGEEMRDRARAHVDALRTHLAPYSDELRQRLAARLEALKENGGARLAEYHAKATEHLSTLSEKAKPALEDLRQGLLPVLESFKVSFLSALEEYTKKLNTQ
Summary of the method: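 Macrophages loaded 24 h in RPMI with 5% LPDS, 1 μCi ml⁻¹ ³H-cholesterol and 50 μg ml⁻¹ acLDL, ± 25 μM inhibitor. Equilibrated 24 h in 0.2% fatty-acid-free BSA ± inhibitor, then 4 h ± APOA1 20 μg ml⁻¹. Efflux = medium ³H as % of total, per mg protein; mouse lines normalized to untreated aP2+/+.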

[17] = Reduction of Mcp1 expression mouse aP2+/+ macrophage cells relative to control; assay type: functional, cell-based; summary of the method: as §2
Mus musculus [18] = experiment: Decrease in Cd68 expression in ob/ob mouse adipose tissue at 40 mg/kg/day, po; assay type: functional, organism-based
Mus musculus [19] = experiment: Decrease in IL1-beta expression in ob/ob mouse adipose tissue at 40 mg/kg/day, po; assay type: functional, organism-based
Mus musculus [20] = experiment: Decrease in TNF expression in ob/ob mouse adipose tissue at 40 mg/kg/day, po; assay type: functional, organism-based
Mus musculus [21] = experiment: Attenuation of JNK1 activity in ob/ob mouse adipose tissue at 40 mg/kg/day, po; assay type: functional
Summary of the method: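 Adipose lysate from male ob/ob mice (oral gavage 6 weeks from 8 weeks of age) immunoprecipitated with JNK1 antibody and protein A beads. Beads incubated with 10 μCi ³²P γATP, 10 μM ATP and 5 μg c-jun fusion protein at 30 °C for 20 min, then Laemmli stop.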

[22] = Reduction of IL1-beta expressed in mouse aP2-/-R macrophage cells (re-expression of aP2) relative to control; assay type: functional, cell-based; summary of the method: as §2
Mus musculus [23] = experiment: Increase in glucose metabolism in ob/ob mouse at 40 mg/kg/day, po after 4 weeks by glucose tolerance test; assay type: functional, organism-based
Summary of the method: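 Male ob/ob mice after 4 weeks of daily 40 mg kg⁻¹ oral gavage (started at 8 weeks), n = 6 per group. Glucose tolerance tested with 0.5 g kg⁻¹ intraperitoneal glucose after an overnight fast.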

In the case of `CCc1c(-c2ccccc2)c(-c2ccccc2)nn1-c1ccccc1-c1cccc(OCC(=O)O)c1`, the Activity (Mus musculus [1]) is reported as 30.3 g, the Activity (Mus musculus [2]) is reported as 213.6 mg/dL and the Activity (Mus musculus [3]) is reported as 2.31 mM. The Activity [4] was “Active”, the Activity (Mus musculus [5]) was “Active” and the Activity (Mus musculus [6]) was “Active”. For the same compound, the Activity (Mus musculus [7]) was “Active”, the Activity [8] was “Active” and the Activity [9] was “Active”. The Activity (Mus musculus [10]) was “Active”, the Activity (Mus musculus [11]) was 0.56 mM and the Activity (Mus musculus [12]) was “Active”. For the same compound, the Activity (Mus musculus [13]) was 37 g, the Activity (Mus musculus [14]) was 410.7 mg/dL and the Activity (THP-1) was “Active”. The Activity [15] was “Active”, the Activity [16] was “Active” and the Activity [17] was “Active”. The Activity (Mus musculus [18]) was “Active”, the Activity (Mus musculus [19]) was “Active” and the Activity (Mus musculus [20]) was “Active”. The Activity (Mus musculus [21]) was 40%, the Activity [22] was “Active” and the Activity (Mus musculus [23]) was “Active”.
